How the values were obtained:
[1] = Diuretic activity at 40 mg/kg (screening dose-55.2 umol/kg) in […] in a one stage experiment; T/C = urine vol of treated rats / urine vol of control rats; format: functional
Summary of the method: (§1)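 40 mg/kg given by gavage in 25 mL/kg 0.9% saline with 0.5% (carboxymethyl)cellulose. Four rats per agent, two per metabolism cage; 20 controls; 5 h urine. T/C = treated/control urine volume. Stage-1 T/C of 1.66 or more leads to stage 2; product T/C1·T/C2 of 3.34 or more counts as active.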

[2] = Diuretic activity at 40 mg/kg (screening dose-55.2 umol/kg) in […] in a two stage experiment; T/C1.2 = urine vol of treated rats / urine vol of control rats; format: functional; summary of the method: as §1
Rattus norvegicus [3] = assay: Mean excretion of sodium in conscious rats at a dose of 10 mg/kg given orally; format: ADME, organism-based; design: dose 10 mg/kg, route oral; details: in vivo, po
Summary of the method: (§2)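 Male Sprague-Dawley rats, about 160 g, fasted 24 h and water withheld 1 1/2 h beforehand; food and water withheld during the test. Dosing by gavage with 25 mL/kg 0.9% saline containing 0.5% (carboxymethyl)cellulose, agent dissolved or suspended. Three cages of two rats each per dose, held in metabolism cages. Urine collected over 5 h. Volume given in mL, Na+ in mequiv. Significance versus control at P < 0.05.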

Rattus norvegicus [4] = assay: Mean excretion of potassium in conscious rats at a dose of 10 mg/kg given orally; format: ADME, organism-based; design: dose 10 mg/kg, route oral; details: in vivo, po
Summary of the method: (§3)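 Secondary dose-response in male Sprague-Dawley rats (~160 g), fasted and hydrated as in the primary screen. Oral gavage at 0.3-100 mg/kg in 25 mL/kg saline/0.5% CMC, three cages of two rats per dose. Urine collected 5 h; Na, K, Cl, HCO3 measured. Values are mean excretion (mequiv), compared with controls at P < 0.05.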

Rattus norvegicus [5] = species on record: Rattus norvegicus; assay: […]; format: ADME, organism-based, Urine; design: dose 10 mg/kg, route oral; details: in vivo, po, 10 mg/kg; summary of the method: as §2
Rattus norvegicus [6] = assay: Mean excretion of chloride in conscious rats at a dose of 30 mg/kg given orally; format: ADME, organism-based; design: dose 30 mg/kg, route oral; details: in vivo, po; summary of the method: as §3
[7] = Diuretic activity at 40 mg/kg (screening dose 88.2 umol/kg) in […] in a one stage experiment; T/C = urine vol of treated rats / urine vol of control rats; format: functional; summary of the method: as §1
Rattus norvegicus [8] = species on record: Rattus norvegicus; assay: […]; format: ADME, organism-based, Urine; design: dose 0.3 mg/kg, route oral; details: in vivo, po, 0.3 mg/kg
Summary of the method: (§4)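 Dose-response test in male Sprague-Dawley rats of about 160 g, fasted 24 h, with water withheld 1½ h before and during the test. Each rat got a single gavage of 25 mL/kg 0.9% saline with 0.5% carboxymethylcellulose carrying the agent (0.3–100 mg/kg range). Rats were housed two per metabolism cage, and urine was collected for 5 h. Mean urine volume (mL) was compared with controls (P < 0.05).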

Rattus norvegicus [9] = assay: Mean excretion of potassium in conscious rats at a dose of 3.0 mg/kg given orally; format: ADME, organism-based; design: dose 3 mg/kg, route oral; details: in vivo, po; summary of the method: as §3
Rattus norvegicus [10] = assay: Mean excretion of potassium in conscious rats at a dose of 30 mg/kg given orally; format: ADME, organism-based; design: dose 30 mg/kg, route oral; details: in vivo, po; summary of the method: as §3
Rattus norvegicus [11] = assay: Mean excretion of chloride in conscious rats at a dose of 3.0 mg/kg given orally; format: ADME, organism-based; design: dose 3 mg/kg, route oral; details: in vivo, po; summary of the method: as §3
Rattus norvegicus [12] = assay: Mean excretion of potassium in conscious rats at a dose of 1.0 mg/kg given orally; format: ADME, organism-based; design: dose 1 mg/kg, route oral; details: in vivo, po; summary of the method: as §3
Rattus norvegicus [13] = assay: Mean excretion of potassium in conscious rats at a dose of 100 mg/kg given orally; format: ADME, organism-based; design: dose 100 mg/kg, route oral; details: in vivo, po; summary of the method: as §3
Rattus norvegicus [14] = assay: Mean excretion of sodium in conscious rats at a dose of 3.0 mg/kg given orally; format: ADME, organism-based; design: dose 3 mg/kg, route oral; details: in vivo, po; summary of the method: as §2
Rattus norvegicus [15] = assay: Mean excretion of sodium in conscious rats at a dose of 100 mg/kg given orally; format: ADME, organism-based; design: dose 100 mg/kg, route oral; details: in vivo, po; summary of the method: as §2
[16] = Diuretic activity at 40 mg/kg (screening dose-88.2 uM/Kg) in […] in a two stage experiment; T/C1.2 = urine vol of treated rats / urine vol of control rats; format: functional; summary of the method: as §1
Rattus norvegicus [17] = assay: Mean excretion of sodium in conscious rats at a dose of 30 mg/kg given orally; format: ADME, organism-based; design: dose 30 mg/kg, route oral; details: in vivo, po; summary of the method: as §2
Rattus norvegicus [18] = species on record: Rattus norvegicus; assay: […]; format: ADME, organism-based, Urine; design: dose 1 mg/kg, route oral; details: in vivo, po, 1 mg/kg; summary of the method: as §4
Rattus norvegicus [19] = assay: Mean excretion of sodium in conscious rats at a dose of 0.3 mg/kg given orally; format: ADME, organism-based; design: dose 0.3 mg/kg, route oral; details: in vivo, po; summary of the method: as §2
Rattus norvegicus [20] = assay: Mean excretion of […] in conscious rats at a dose of 1.0 mg/kg given orally; format: ADME, organism-based; design: dose 1 mg/kg, route oral; details: in vivo, po; summary of the method: as §2
Rattus norvegicus [21] = assay: Mean excretion of chloride in conscious rats at a dose of 10 mg/kg given orally; format: ADME, organism-based; design: dose 10 mg/kg, route oral; details: in vivo, po; summary of the method: as §3
Rattus norvegicus [22] = assay: Mean excretion of potassium in conscious rats at a dose of 0.3 mg/kg given orally; format: ADME, organism-based; design: dose 0.3 mg/kg, route oral; details: in vivo, po; summary of the method: as §3
Rattus norvegicus [23] = species on record: Rattus norvegicus; assay: […]; format: ADME, organism-based, Urine; design: dose 3 mg/kg, route oral; details: in vivo, po, 3 mg/kg; summary of the method: as §2
Rattus norvegicus [24] = assay: Mean excretion of Cl- in conscious rats at a dose of 0.3 mg/kg given orally; format: ADME, organism-based, Urine; design: dose 0.3 mg/kg, route oral; details: in vivo, po; summary of the method: as §4
Rattus norvegicus [25] = assay: Mean excretion of chloride in conscious rats at a dose of 100 mg/kg given orally; format: ADME, organism-based; design: dose 100 mg/kg, route oral; details: in vivo, po; summary of the method: as §3
Rattus norvegicus [26] = species on record: Rattus norvegicus; assay: […]; format: ADME, organism-based, Urine; design: dose 100 mg/kg, route oral; details: in vivo, po, 100 mg/kg; summary of the method: as §2
Rattus norvegicus [27] = assay: Mean excretion of chloride in conscious rats at a dose of 1.0 mg/kg given orally; format: ADME, organism-based; design: dose 1 mg/kg, route oral; details: in vivo, po; summary of the method: as §3
Rattus norvegicus [28] = species on record: Rattus norvegicus; assay: […]; format: ADME, organism-based, Urine; design: dose 30 mg/kg, route oral; details: in vivo, po, 30 mg/kg; summary of the method: as §2
[29] = Diuretic activity at 40 mg/kg (screening dose-61.6 umol/kg) in […] in a one stage experiment; T/C = urine vol of treated rats / urine vol of control rats; format: functional; summary of the method: as §1
[30] = Diuretic activity at 40 mg/kg (screening dose-100.8 umol/kg) in […] in a one stage experiment; T/C = urine vol of treated rats / urine vol of control rats; format: functional; summary of the method: as §1

CN(C)CCc1nnc2n1-c1ccc(Cl)cc1C(c1ccccc1)=NC2
T/C 1 [1]: 1.66
T/C 1.2 [2]: 3.04

CSc1ccc2c(c1)C(c1ccccc1)=NCc1nnc(C(CN(C)C)c3ccccc3)n1-2 (stereo not given)
Mean excretion of Na+ (Rattus norvegicus [3]): 1.39 m equiv
Mean excretion of K+ (Rattus norvegicus [4]): 0.23 m equiv
Mean urine volume (Rattus norvegicus [5]): 6.83 mL
Mean excretion of Cl- (Rattus norvegicus [6]): 1.69 m equiv
T/C 1 [7]: 2.29
Mean urine volume (Rattus norvegicus [8]): 3.92 mL
Mean excretion of K+ (Rattus norvegicus [9]): 0.36 m equiv
Mean excretion of K+ (Rattus norvegicus [10]): 0.25 m equiv
Mean excretion of Cl- (Rattus norvegicus [11]): 0.9 m equiv
Mean excretion of K+ (Rattus norvegicus [12]): 0.31 m equiv
Mean excretion of K+ (Rattus norvegicus [13]): 0.28 m equiv
Mean excretion of Na+ (Rattus norvegicus [14]): 0.91 m equiv
Mean excretion of Na+ (Rattus norvegicus [15]): 2.52 m equiv
T/C 1.2 [16]: 6.6
Mean excretion of Na+ (Rattus norvegicus [17]): 1.87 m equiv
Mean urine volume (Rattus norvegicus [18]): 5.12 mL
Mean excretion of Na+ (Rattus norvegicus [19]): 0.88 m equiv
Mean excretion of Na+ (Rattus norvegicus [20]): 0.94 m equiv
Mean excretion of Cl- (Rattus norvegicus [21]): 1.28 m equiv
Mean excretion of K+ (Rattus norvegicus [22]): 0.31 m equiv
Mean urine volume (Rattus norvegicus [23]): 5.2 mL
Mean excretion of Cl- (Rattus norvegicus [24]): 0.76 m equiv
Mean excretion of Cl- (Rattus norvegicus [25]): 2.17 m equiv
Mean urine volume (Rattus norvegicus [26]): 14.14 mL
Mean excretion of Cl- (Rattus norvegicus [27]): 0.89 m equiv
Mean urine volume (Rattus norvegicus [28]): 10.39 mL

Clc1ccc2c(c1)C(c1ccccc1)=NCc1nnc(C(CN3CCN(c4ccccc4)CC3)c3ccccc3)n1-2.O=C(O)C(=O)O (stereo not given)
T/C 1 [29]: 0.95

C=C(c1ccccc1)c1nnc2n1-c1ccc(Cl)cc1C(c1ccccc1)=NC2
T/C 1 [30]: 0.76

Reference: ChEMBL document CHEMBL1124476, “1-(2-aminoethyl)-6-aryl-4H- [1,2,4]triazolo[4,3-a][1,4]benzodiazepines with diuretic and natriuretic activity” (J Med Chem, 1989)
